Measurements taken from ChEMBL document CHEMBL3872222, “Synthesis of novel curcuminoids accommodating a central β-enaminone motif and their impact on cell growth and oxidative stress” (Eur J Med Chem, 2016).
≈ marks a conversion by molar mass, not a printed value.

Columns and labels:
[1] = Growth inhibition of human EAhy926 cells measured after 72 hrs by SRB assay; assay type: cell-based; settings: EA.hy 926, 72 h
Summary of the method: (§1)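 20000 cells/well treated after 1 day at 1, 5, 10, 25 μM, serum-free, for 3 days. Fixed with 50% TCA 1 h at 4 °C, stained 30 min with 0.4% sulforhodamine B in 1% acetic acid, rinsed with 1% acetic acid, dye dissolved in 10 mM Tris, absorbance 490 nm; triplicate; IC50 derived.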

Caco-2 [2] = assay: Effect on oxidative stress in undifferentiated human Caco2 cells assessed as intracellular ROS level at 10 uM after overnight incubation by DCFH-DA staining based fluorescence assay relative to control; assay type: functional
Summary of the method: (§2)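 Cells grown in DMEM+glutamax, 1% NEAA, 1% P/S, 10% FBS; seeded 20000/well, treated at confluency overnight in serum-free medium, DMSO under 0.1% final. Loaded with 20 μM DCFH-DA 30 min at 37 °C, 10% CO2; washed, phenol red-free medium 1 h, then serum-free medium; fluorescence ex 485/em 535 nm. Percent of untreated; two-tailed unequal-variance t-test, n≥6.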

[3] = Growth inhibition of undifferentiated human Caco2 cells measured after 72 hrs by SRB assay; assay type: functional, cell-based; settings: Caco-2, 72 h; summary of the method: as §1
[4] = Growth inhibition of CHOK1 cells measured after 72 hrs by SRB assay; assay type: functional, cell-based; settings: Cricetulus griseus, CHO-K1, 72 h; summary of the method: as §1
HT-29 [5] = assay: Antioxidant activity in human HT-29 cells assessed as decrease in intracellular ROS level after overnight incubation by DCFH-DA staining based fluorescence assay
CHO [6] = assay: Effect on oxidative stress in CHO cells assessed as intracellular ROS level at 1 uM after overnight incubation by DCFH-DA staining based fluorescence assay relative to control; assay type: functional, Cricetulus griseus; summary of the method: as §2
[7] = Growth inhibition of undifferentiated human Caco2 cells assessed as mitochondrial activity measured after 72 hrs by MTT assay; assay type: functional, cell-based; settings: Caco-2, 72 h
Summary of the method: (§3)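 Seeded 20000 cells/well in DMEM+glutamax, NEAA, P/S, FBS; after 1 day treated 1, 5, 10, 25 μM in serum-free medium (DMSO under 0.1%) for 3 days. MTT (5 mg/ml in PBS) 2 h at 37 °C, 10% CO2 in dark; formazan dissolved in DMSO, absorbance 570 nm; triplicate; IC50 derived.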

EA.hy 926 [8] = assay: Effect on oxidative stress in human EAhy926 cells assessed as intracellular ROS level at 1 uM after overnight incubation by DCFH-DA staining based fluorescence assay relative to control; assay type: functional; summary of the method: as §2
Caco-2 [9] = assay: Effect on oxidative stress in undifferentiated human Caco2 cells assessed as intracellular ROS level at 1 uM after overnight incubation by DCFH-DA staining based fluorescence assay relative to control; assay type: functional; summary of the method: as §2
[10] = Growth inhibition of human EAhy926 cells assessed as mitochondrial activity measured after 72 hrs by MTT assay; assay type: cell-based; settings: EA.hy 926, 72 h; summary of the method: as §3
[11] = Growth inhibition of CHOK1 cells assessed as mitochondrial activity measured after 72 hrs by MTT assay; assay type: functional, cell-based; settings: Cricetulus griseus, CHO-K1, 72 h; summary of the method: as §3
[12] = Growth inhibition of human HT-29 cells assessed as mitochondrial activity measured after 72 hrs by MTT assay; assay type: functional, cell-based; settings: HT-29, 72 h; summary of the method: as §3
[13] = Growth inhibition of differentiated human Caco2 cells assessed as mitochondrial activity measured after 72 hrs by MTT assay; assay type: cell-based; settings: Caco-2, 72 h; summary of the method: as §3
[14] = Antioxidant activity assessed as inhibition of DPPH radical activity at 1 uM measured after 30 mins under dark conditions by spectrophotometric analysis relative to control; assay type: functional
CHO [15] = assay: Effect on oxidative stress in CHO cells assessed as intracellular ROS level at 10 uM after overnight incubation by DCFH-DA staining based fluorescence assay relative to control; assay type: functional, Cricetulus griseus; summary of the method: as §2
[16] = Growth inhibition of human HT-29 cells measured after 72 hrs by SRB assay; assay type: functional, cell-based; settings: HT-29, 72 h; summary of the method: as §1
HT-29 [17] = assay: Effect on oxidative stress in human HT-29 cells assessed as intracellular ROS level at 10 uM after overnight incubation by DCFH-DA staining based fluorescence assay relative to control; assay type: functional; summary of the method: as §2
[18] = Solubility of the compound in serum-free DMEM assessed as compound concentration required for crystal formation measured after 1 day by microscopic analysis; assay type: physicochemical; settings: 24 h
Summary of the method: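 Compound at 0, 0.5, 1, 5, 10, 25 and 50 μM in serum-free DMEM incubated 1 day at 37 °C, 10% CO2, then examined for crystal formation.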

HT-29 [19] = assay: Effect on oxidative stress in human HT-29 cells assessed as intracellular ROS level at 1 uM after overnight incubation by DCFH-DA staining based fluorescence assay relative to control; assay type: functional; summary of the method: as §2
EA.hy 926 [20] = assay: Effect on oxidative stress in human EAhy926 cells assessed as intracellular ROS level at 10 uM after overnight incubation by DCFH-DA staining based fluorescence assay relative to control; assay type: functional; summary of the method: as §2
[21] = Antioxidant activity assessed as trolox equivalent of ferric ion reducing activity using Fe3+-TPTZ by measuring Fe2+-TPTZ formation after 4 mins by UV-vis spectrophotometry based FRAP assay; assay type: functional
Summary of the method: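 FRAP reagent: 300 mM acetate buffer, 10 mM TPTZ in ethanol and 20 mM FeCl3 (in dilute HCl) combined 10:1:1, TPTZ and iron freshly made. Sample mixed 1:9 with reagent; absorbance 593 nm after 4 min. Expressed as trolox equivalents per μM from slope of linear plot versus analog concentration.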

HT-29 [22] = assay: Antioxidant activity in human HT-29 cells assessed as decrease in intracellular ROS level after overnight incubation by DCFH-DA staining based fluorescence assay; assay type: functional, cell-based; summary of the method: as §2
[23] = Growth inhibition of differentiated human Caco2 cells measured after 72 hrs by SRB assay; assay type: cell-based; settings: Caco-2, 72 h; summary of the method: as §1

In the case of `COc1cc(/C=C/C(=O)CC(=O)/C=C/c2ccc(O)c(OC)c2)ccc1O` [CURCUMIN], the IC50 [1] is reported as > 25 µM, the Activity (Caco-2 [2]) is reported as 77% and the IC50 [3] is reported as > 25 µM. For the same molecule, the IC50 [4] was > 25 µM, the Activity (HT-29 [5]) was “Dose-dependent effect” and the Activity (CHO [6]) was 112%. The IC50 [7] was > 25 µM, the Activity (EA.hy 926 [8]) was 91% and the Activity (Caco-2 [9]) was 84%. The IC50 [10] was > 25 µM, the IC50 [11] was 7.5 µM and the IC50 [12] was > 25 µM. The IC50 [13] was > 25 µM, the inhibition [14] was 0.15% and the Activity (CHO [15]) was 97%. The IC50 [16] was > 25 µM, the Activity (HT-29 [17]) was 65% and the solubility [18] was 0.5 µM (≈ 0.184 µg/mL). For the same molecule, the Activity (HT-29 [19]) was 67%, the Activity (EA.hy 926 [20]) was 88% and the Activity [21] was 1 µMequiv/µM. The Activity (HT-29 [22]) was “Dose-dependent effect” and the IC50 [23] was > 25 µM.

For `COc1cc(/C=C/C(=O)/C=C(/C=C/c2ccc(OC(C)=O)c(OC)c2)NC2CCCCC2)ccc1OC(C)=O`, the IC50 [1] was > 25 µM, the Activity (Caco-2 [2]) was 62% and the IC50 [3] was 4.4 µM. For the same molecule, the IC50 [4] was > 25 µM, the Activity (CHO [6]) was 89% and the IC50 [7] was 9.7 µM. For the same molecule, the Activity (EA.hy 926 [8]) was 101%, the Activity (Caco-2 [9]) was 89% and the IC50 [10] was > 25 µM. The IC50 [11] was 10.1 µM, the IC50 [12] was > 25 µM and the IC50 [13] was > 25 µM. The inhibition [14] was 0.01%, the Activity (CHO [15]) was 122% and the IC50 [16] was > 25 µM. It also gave an Activity (HT-29 [17]) of 94%, a solubility [18] of 5 µM (≈ 2.67 µg/mL) and an Activity (HT-29 [19]) of 96%. The Activity (EA.hy 926 [20]) was 113%, the Activity [21] was 0.04 µMequiv/µM and the IC50 [23] was > 25 µM.

With `O=C(/C=C/c1ccc(O)cc1)CC(=O)/C=C/c1ccc(O)cc1` [BISDEMETHOXYCURCUMIN] the IC50 [1] was > 25 µM, the Activity (Caco-2 [2]) was 83% and the IC50 [3] was > 25 µM. The IC50 [4] was > 25 µM, the Activity (CHO [6]) was 101% and the IC50 [7] was > 25 µM. For the same molecule, the Activity (EA.hy 926 [8]) was 92%, the Activity (Caco-2 [9]) was 98% and the IC50 [10] was > 25 µM. For the same molecule, the IC50 [11] was > 25 µM, the IC50 [12] was > 25 µM and the IC50 [13] was > 25 µM. The inhibition [14] was 0.02%, the Activity (CHO [15]) was 105% and the IC50 [16] was > 25 µM. It also gave an Activity (HT-29 [17]) of 69%, a solubility [18] of 25 µM (≈ 7.71 µg/mL) and an Activity (HT-29 [19]) of 75%. The Activity (EA.hy 926 [20]) was 103%, the Activity [21] was 0.28 µMequiv/µM and the IC50 [23] was > 25 µM.

For `COc1cc(/C=C/C(=O)/C=C(/C=C/c2ccc(O)c(OC)c2)NCC(C)C)ccc1O`, the IC50 [1] was > 25 µM, the Activity (Caco-2 [2]) was 74% and the IC50 [3] was > 25 µM. The IC50 [4] was > 25 µM, the Activity (CHO [6]) was 104% and the IC50 [7] was > 25 µM. For the same molecule, the Activity (EA.hy 926 [8]) was 83%, the Activity (Caco-2 [9]) was 91% and the IC50 [10] was > 25 µM. The IC50 [11] was > 25 µM, the IC50 [12] was 24.5 µM and the IC50 [13] was > 25 µM. For the same molecule, the inhibition [14] was 0.09%, the Activity (CHO [15]) was 118% and the IC50 [16] was 24 µM. For the same molecule, the Activity (HT-29 [17]) was 92%, the solubility [18] was 25 µM (≈ 10.6 µg/mL) and the Activity (HT-29 [19]) was 91%. For the same molecule, the Activity (EA.hy 926 [20]) was 100%, the Activity [21] was 0.89 µMequiv/µM and the IC50 [23] was > 25 µM.

With `CC(=O)Oc1ccc(/C=C/C(=O)/C=C(/C=C/c2ccc(OC(C)=O)cc2)NCC(C)C)cc1` the IC50 [1] was > 25 µM, the Activity (Caco-2 [2]) was 85% and the IC50 [3] was > 25 µM. For the same molecule, the IC50 [4] was > 25 µM, the Activity (CHO [6]) was 152% and the IC50 [7] was > 25 µM. The Activity (EA.hy 926 [8]) was 60%, the Activity (Caco-2 [9]) was 102% and the IC50 [10] was > 25 µM. For the same molecule, the IC50 [11] was > 25 µM, the IC50 [12] was 13.7 µM and the IC50 [13] was > 25 µM. The inhibition [14] was 0%, the Activity (CHO [15]) was 142% and the IC50 [16] was 22.6 µM. It also gave an Activity (HT-29 [17]) of 99%, a solubility [18] of 25 µM (≈ 11.2 µg/mL) and an Activity (HT-29 [19]) of 92%. For the same molecule, the Activity (EA.hy 926 [20]) was 53%, the Activity [21] was 0.01 µMequiv/µM and the IC50 [23] was > 25 µM.
